In ChEMBL document CHEMBL1145845, “Acetogenins as selective inhibitors of the human ovarian 1A9 tumor cell line” (2003):
In brackets after ≈: the same amount, converted by molar mass. Activity calls are given as the source filed them.

Legend:
KB [1] = assay: Effective dose required for inhibitory activity against KB-VIN human tumor cell line.; assay type: functional; details: read-out: ED50 (the source's name)
Method in brief: (§1)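 Human tumor lines were grown in RPMI-1640 with 25 mM HEPES, 0.25% sodium bicarbonate, 10% FBS and 100 µg/mL kanamycin. KB-VIN is a vincristine-resistant KB subline, and PTX10 is a 1A9 subline with mutated β-tubulin. Trypsinized cells (1500–7500/well) got compound from DMSO stock for 3 days continuous. Cells were fixed with cold 50% TCA, stained with 0.4% SRB, and read at 562 nm. ED50 is the 50% growth-reduction concentration; not active means ≤5% inhibition at the top concentration.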

1A9/ptx-10 [2] = assay: Effective dose required for inhibitory activity against PTX10 human tumor cell line; assay type: functional; details: read-out: ED50 (the source's name); method in brief: as §1
MCF7 [3] = assay: Percent inhibition against MCF-7 human tumor cell line at <5 ug/mL; assay type: functional
PC-3 = assay: Effective dose required for inhibitory activity against PC-3 human tumor cell line.; assay type: functional; details: read-out: ED50 (the source's name); method in brief: as §1
A549 = assay: Effective dose required for inhibitory activity against A549 human tumor cell line.; assay type: functional; details: read-out: ED50 (the source's name); method in brief: as §1
HCT-8 = assay: Effective dose required for inhibitory activity against HCT-8 human tumor cell line.; assay type: functional; details: read-out: ED50 (the source's name); method in brief: as §1
SK-MEL-2 = assay: Effective dose required for inhibitory activity against SK-MEL-2 human tumor cell line.; assay type: functional; details: read-out: ED50 (the source's name); method in brief: as §1
CAKI-1 [4] = assay: Effective dose required for inhibitory activity against CAK1 human tumor cell line; assay type: functional; details: read-out: ED50 (the source's name); method in brief: as §1
1A9 = assay: Effective dose required for inhibitory activity against 1A9 human tumor cell line.; assay type: functional; details: read-out: ED50 (the source's name); method in brief: as §1
HOS [5] = assay: Effective dose required for inhibitory activity against HOS human tumor cell line.; assay type: functional; details: read-out: ED50 (the source's name); method in brief: as §1
KB [6] = assay: Effective dose required for inhibitory activity against KB human tumor cell line.; assay type: functional; details: read-out: ED50 (the source's name); method in brief: as §1
MCF7 [7] = assay: Effective dose required for inhibitory activity against MCF-7 human tumor cell line.; assay type: functional; details: read-out: ED50 (the source's name); method in brief: as §1
HOS [8] = assay: Effective dose required for inhibitory activity against HOS human tumor cell line; Not active; assay type: functional, cell-based; method in brief: as §1
1A9/ptx-10 [9] = assay: Percent inhibition against PTX10 human tumor cell line at >10 ug/mL; assay type: functional
CAKI-1 [10] = assay: Effective dose required for inhibitory activity against CAK1 human tumor cell line; Not active; assay type: functional, cell-based; method in brief: as §1

EC50 (KB [1]) [µg/mL] | EC50 (1A9/ptx-10 [2]) [µg/mL] | EC50 (PC-3) [µg/mL] | EC50 (A549) [µg/mL] | EC50 (HCT-8) [µg/mL] | EC50 (SK-MEL-2) [µg/mL] | EC50 (1A9) [µg/mL] | EC50 (HOS [5]) [µg/mL] | EC50 (KB [6]) [µg/mL] | Compound | Inhibition (MCF7 [3]) [%] | EC50 (CAKI-1 [4]) [µg/mL] | EC50 (MCF7 [7]) [µg/mL] | NA (HOS [8]) | Inhibition (1A9/ptx-10 [9]) [%] | NA (CAKI-1 [10])
13.7 (≈ 21.9 µM) | 6.8 (≈ 10.9 µM) | 9.2 (≈ 14.7 µM) | 11.8 (≈ 18.9 µM) | 13.7 (≈ 21.9 µM) | 14.1 (≈ 22.6 µM) | 0.078 (≈ 0.125 µM) | 14.1 (≈ 22.6 µM) | 9.2 (≈ 14.7 µM) | CCCCCCCCCCCC[C@H](O)[C@@H]1CC[C@@H]([C@@H](O)CCCCCCC(O)CCCCC[C@@H](O)CC2=C[C@H](C)OC2=O)O1 (some centres undefined) [ANNOMONTACIN] | 51 | 15.3 (≈ 24.5 µM) |  |  |  | 
13.3 (≈ 21.3 µM) | 7.2 (≈ 11.5 µM) | 12.2 (≈ 19.5 µM) | 11.5 (≈ 18.4 µM) | 12.7 (≈ 20.3 µM) | 15 (≈ 24 µM) | 0.5 (≈ 0.8 µM) | 13.6 (≈ 21.8 µM) | 9 (≈ 14.4 µM) | CCCCCCCCCCCCCC[C@@H](O)[C@H]1CC[C@H]([C@H](O)CCCCC(O)CCCCCC(O)CC2=C[C@H](C)OC2=O)O1 (some centres undefined) |  | 16 (≈ 25.6 µM) | 5.6 (≈ 8.96 µM) |  |  | 
> 20 |  | 14.5 (≈ 25 µM) | 17.2 (≈ 29.7 µM) | 13.8 (≈ 23.8 µM) | 15.3 (≈ 26.4 µM) | 1.93 (≈ 3.33 µM) | 16 (≈ 27.6 µM) | 13.5 (≈ 23.3 µM) | CCCCCCCCC[C@H](O)[C@@H]1CC[C@@H]([C@@H]2CC[C@@H](CCCCCCCCCC[C@H](O)CC3=C[C@H](C)OC3=O)O2)O1 |  | 17.8 (≈ 30.7 µM) | 7.6 (≈ 13.1 µM) |  | 30 | 
 | 0.041 (≈ 0.048 µM) |  | 0.005 (≈ 0.00586 µM) | 0.011 (≈ 0.0129 µM) |  | 0.002 (≈ 0.00234 µM) |  | 0.001 (≈ 0.00117 µM) | CC(=O)O[C@H]1C(=O)[C@@]2(C)[C@H]([C@H](OC(=O)c3ccccc3)[C@]3(O)C[C@H](OC(=O)[C@H](O)[C@@H](NC(=O)c4ccccc4)c4ccccc4)C(C)=C1C3(C)C)[C@]1(OC(C)=O)CO[C@@H]1C[C@@H]2O [PACLITAXEL] |  |  |  |  |  | 
14 (≈ 22.4 µM) | 8.7 (≈ 13.9 µM) | 14 (≈ 22.4 µM) | 14.5 (≈ 23.2 µM) | 15 (≈ 24 µM) | 15.1 (≈ 24.2 µM) | 0.08 (≈ 0.128 µM) | 15 (≈ 24 µM) | 10.8 (≈ 17.3 µM) | CCCCCCCCCCCC[C@@H](O)[C@H]1CC[C@@H]([C@@H](O)CCCCCCC(O)CCCCC[C@@H](O)CC2=C[C@H](C)OC2=O)O1 (some centres undefined) |  | 17.3 (≈ 27.7 µM) | 6.6 (≈ 10.6 µM) |  |  | 
> 20 |  | > 20 | > 20 | > 20 | > 20 | 8.8 (≈ 16.5 µM) | > 20 | > 20 | CCCCCCCCCCCCCCCCCC1OC1C1OC1CCCCCCCCC1=C[C@H](C)OC1=O (some centres undefined) |  |  | > 20 |  | 15 | inactive

Compound | EC50 (KB [1]) [µg/mL] | EC50 (1A9/ptx-10 [2]) [µg/mL] | EC50 (PC-3) [µg/mL] | EC50 (A549) [µg/mL] | EC50 (HCT-8) [µg/mL] | EC50 (SK-MEL-2) [µg/mL] | EC50 (1A9) [µg/mL] | EC50 (HOS [5]) [µg/mL] | EC50 (KB [6]) [µg/mL] | Inhibition (MCF7 [3]) [%] | EC50 (CAKI-1 [4]) [µg/mL] | EC50 (MCF7 [7]) [µg/mL] | NA (HOS [8]) | Inhibition (1A9/ptx-10 [9]) [%] | NA (CAKI-1 [10])
CCCCC(O)C(O)C/C=C\CC[C@H](O)[C@@H]1CC[C@@H](CCCCCCCCCCCC[C@H](O)CC2=C[C@H](C)OC2=O)O1 (some centres undefined) | > 20 |  | > 20 | > 20 | > 20 | > 20 | 0.87 (≈ 1.46 µM) |  | > 20 |  | > 20 | 14.3 (≈ 24 µM) | inactive | 25 | 
CCCCCCCCCCCC[C@@H](O)[C@H]1CC[C@@H]([C@@H](O)CCCCC(=O)CCCCCCCC2=C[C@H](C)OC2=O)O1 [COROSSOLONE] | > 20 |  | 13.5 (≈ 23.3 µM) | 19 (≈ 32.8 µM) | > 20 | 18.8 (≈ 32.5 µM) | 0.82 (≈ 1.42 µM) | > 20 | 18 (≈ 31.1 µM) |  | > 20 | 7.9 (≈ 13.6 µM) |  | 37 | 
CCCCCCCC(O)C(O)CCCC[C@@H](O)[C@H]1CC[C@H](CCCCCCCCCCCCC2=C[C@H](C)OC2=O)O1 (some centres undefined) | > 20 |  | 17.5 (≈ 30.1 µM) | > 20 | > 20 | 17.5 (≈ 30.1 µM) | 0.77 (≈ 1.33 µM) | > 20 | 15.1 (≈ 26 µM) |  | > 20 | 10.5 (≈ 18.1 µM) |  | 37 | 
CCCCCCCC(O)C(O)CC[C@H](O)[C@@H]1CC[C@@H](CCCCCCCCCC[C@H](O)CC2=C[C@H](C)OC2=O)O1 (some centres undefined) | > 20 |  | > 20 | > 20 | > 20 | > 20 | 0.68 (≈ 1.2 µM) | > 20 | 18 (≈ 31.6 µM) |  | > 20 | 15.5 (≈ 27.2 µM) |  | 27 | 
